# Bioassay records deposited in PubChem by several laboratories.
# An excerpt weighted towards active compounds, which were near 2.2% of everything screened.
# HSP90 inh: HSP90 refolding inhibition in rabbit reticulocyte lysate | luciferase refolding luminescence, 3 h | inhibition, % at 5.6 µM | 0.91% of 290,000 active;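 active means inhibition above the screen-wide mean plus 3 SD, computed separately per campaign, cut at about 16% in these data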;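 further: 0% = DMSO wells and 100% = 60 µM geldanamycin wells; inhibitors lower the luminescence because luciferase stays unfolded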
# FLuc inhib CS: Photinus pyralis luciferase inhibition counter-screen. ATPLite firefly luciferase biochemical luminescence, 10 min. inhibition, % at 10 µM. P08659. 1.5% of 200,000 active;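 active means inhibition above about 50% when tested at 10 µM, limit read from the data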
# Target sequence (P08659 whole entry, looked up): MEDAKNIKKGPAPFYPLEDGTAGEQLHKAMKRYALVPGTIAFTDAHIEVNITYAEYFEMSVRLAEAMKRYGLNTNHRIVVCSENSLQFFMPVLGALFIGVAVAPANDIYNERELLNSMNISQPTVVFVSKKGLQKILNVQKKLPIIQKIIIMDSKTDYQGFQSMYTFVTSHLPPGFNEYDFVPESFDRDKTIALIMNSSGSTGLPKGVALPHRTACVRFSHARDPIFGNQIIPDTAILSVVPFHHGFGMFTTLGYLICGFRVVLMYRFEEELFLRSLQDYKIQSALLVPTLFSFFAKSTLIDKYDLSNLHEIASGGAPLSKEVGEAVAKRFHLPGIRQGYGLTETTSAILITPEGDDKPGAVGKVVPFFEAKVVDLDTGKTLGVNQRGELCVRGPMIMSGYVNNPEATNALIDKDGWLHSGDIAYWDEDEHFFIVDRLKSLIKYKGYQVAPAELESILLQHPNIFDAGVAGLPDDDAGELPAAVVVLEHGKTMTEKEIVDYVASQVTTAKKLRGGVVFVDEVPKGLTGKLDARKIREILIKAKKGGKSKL
# TRAIL sens C8: sensitizes caspase-8 expressing cells to TRAIL | 1% of 360,000 active | NB7+C8 cells + TRAIL, ATPlite viability luminescence | inhibition (viability loss, TRAIL sensitization), % at 10 µM | AID 624354;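 active means compounds causing at least 50% loss of cell viability in the single-dose screen, relative to plate controls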
# FLuc act counter: affects firefly luciferase, flagging false hits in luciferase stimulation screens; P08659; ATPlite luciferase biochemical, luminescence, 10 min; 0 = ATP-free wells, 1 = DMSO control; activation factor at 10 µM; 200,000 tested, under 10 active; AID 1027;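 active means luciferase activation factor, scaled between plate controls, of at least 2 with compound at 10 µM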
#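 System: Luciferase/luciferin detection reagent, cell-free biochemical luciferase assay | Medium: PBS buffer for ATP | Dosing: Test compounds dosed from 2 mM stocks in 100% DMSO | Timing: 10 min at ambient temperature | Signal: Luminescence measurement of luciferase light output | Evaluation: Luciferase activation, seen as luminescence increase over controls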
# PPC-1+TRAIL kill: kills PPC-1 cancer cells in the presence of TRAIL; 0.41% of 220,000 active; PPC-1 cells + TRAIL, ATPLite viability luminescence; AID 1443; cell killing (% activity), % at 4 µM or 5 µM;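 active means cell killing above 50% in the first pass at 4 µM, then a duplicate retest at 5 µM averaging 50% or more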;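 further: plate controls were cells with TRAIL plus DMSO for no effect and medium-only wells lacking cells for full effect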
# STAT3 inh: reduces IL-6 driven STAT3 reporter signal; U3A cells, IL-6 STAT3-luciferase reporter, luminescence; host cell line lacks STAT1; inhibition, % at 5.5 µM; 0.89% of 190,000 active; AID 862;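 active means inhibition above the mean inhibition across all screened compounds plus 3 SD, cut at about 44% in these data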;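 further: 0% = DMSO only wells and 100% = 100 µM nifuroxazide control wells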
# * marks the source's active call; other numbers are inactive results; · = no result given.
SMILES,HSP90 inh,FLuc inhib CS,TRAIL sens C8,FLuc act counter,PPC-1+TRAIL kill,STAT3 inh
COc1ccc(CCNc2ncnc3c2oc2ccccc23)cc1OC,-1.0,-5.1,15.1,1.1,5.1,79.8*
Cc1ccc(NS(=O)(=O)N2CCCCC2)cc1,·,·,-8.3,·,·,·
Fc1cccc2sc(Nc3nc4cc5c(cc4s3)OCCO5)nc12,9.3,79.3*,52.9*,0.2,27.7,8.1
COC(=O)Nc1cc(C)nc2ccccc12,5.5,-2.1,2.6,1,-14.4,6.1
O=C(NC(=S)N1CCc2ccccc21)c1ccccc1Cl,5.6,·,22.6,·,·,·
CC(=O)Nc1ccc(NC(=O)C2CC(=O)N(C(C)C)C2)cc1 (configuration not stated),0.1,·,-9.3,·,·,·
COc1cc(CCC(=O)OCC(=O)Nc2ccc(F)cc2F)cc(OC)c1OC,0.0,·,-21.3,·,·,·
O=C(CC1SC(=O)N(Cc2cccc3ccccc23)C1=O)Nc1nccs1 (configuration not stated),1.5,-6.8,52.9*,1.1,-4.4,9.9
Cc1cccc(C)c1NS(=O)(=O)c1ccc(OCCNS(C)(=O)=O)cc1,-0.3,81.2*,1.4,0.2,8.4,16.5
COC(=O)C(C)N1C(=O)S/C(=C\c2cc(C)n(-c3ccccn3)c2C)C1=O (configuration not stated),13.0,56.4*,60.4*,0.4,30.8,3.7
O=C(/C=C/c1ccccc1[N+](=O)[O-])Nc1ccccc1,2.3,50.2*,20.1,0.5,17.7,25.9
Cc1cccc(C(=O)OCC(=O)NCCCc2ccccc2)c1O,2.4,·,9.5,·,·,·
C(=N\c1nc2ccccc2[nH]1)/c1cccs1,1.1,70.8*,-7.4,0.3,12.4,12.7
CSc1nc(N)n2nc(-c3ccc(Cl)cc3)cc2n1,-2.3,·,44.9*,·,19.3,·
COc1ccc(NC(=O)Nc2cc(C)ccn2)cc1,·,·,58.9*,·,·,·
CCN(CC)CCn1c2ccccc2c2nc3ccc([N+](=O)[O-])cc3cc21,-1.4,·,20.2,·,5.7,·
O=C(NC1=C(Nc2ccc(Cl)cc2)C(=O)c2ccccc2C1=O)c1ccccc1,-0.4,2.0,13.7,1,20.6,-19.1
Cc1nnc(NC(=O)CSc2cn(CCNC(=O)c3ccccc3)c3ccccc23)s1,13.0,-8.3,-9.2,1.1,5.7,0.5
C(C#CCCCCCCCCC[n+]1ccccc1)#CCCCCCCCCC[n+]1ccccc1,-5.5,·,90.9*,·,·,·
CC(=O)Nc1ccc(NC(=O)COc2ccc3c(c2)CCC3)cc1,-0.3,-2.0,-3.4,1,22.0,7.2
COc1ccccc1N1CCN(C2CCN(C(=O)COc3cccc(C)c3)CC2)CC1,-4.4,-6.0,-0.1,1.1,12.1,-11.9
C#CCSc1nnc(-c2ccc(OC)cc2)o1,2.9,36.6,92.3*,0.6,19.0,13.8
CC(=O)c1cc(F)ccc1OCC(=O)Nc1ccc2c(c1)OCO2,·,·,65.6*,·,·,·
O=C(c1ccc(S(=O)(=O)N2CCCCC2)cc1)N1CCN(Cc2ccc3c(c2)OCO3)CC1,2.3,-5.3,-5.8,1.1,-5.4,9.9
COc1ccccc1NC(=O)Cc1noc(CSc2nnc(C)n2C)n1,3.2,-1.5,-3.4,1,-18.8,-1.7
SMILES,HSP90 inh,FLuc inhib CS,TRAIL sens C8,FLuc act counter,PPC-1+TRAIL kill,STAT3 inh
COC(=O)c1c(C)[nH]c(C(=O)/C=C/c2ccccc2)c1C,13.0,58.2*,29.0,0.4,35.6,29.1
Cc1ccc(C=Nc2ccc(N(C)C)cc2)o1,-1.3,76.4*,2.1,0.2,-2.1,6.0
CC(=O)c1cccc(N/C=C\C(=O)c2ccc(C)cc2)c1,2.0,91.2*,52.1*,0.1,61.5*,25.5
Cc1ccc(C(=O)Nc2nc3ccc(S(C)(=O)=O)cc3s2)s1,-1.1,65.3*,41.6,0.3,47.8,13.0
C=CCc1ccccc1OCC(=O)N/N=C/c1ccc(OC(C)=O)cc1OC(C)=O,-7.3,-4.4,50.2*,1,22.8,11.5
Nc1[nH]c(N=NC(=O)c2ccc(Cl)cc2)c2ccccc12,-3.9,48.2,23.8,0.5,17.3,-13.1
COc1ccc(/C=C(\C#N)C(=O)Nc2ccccn2)cc1,3.7,·,3.1,·,·,·
O=C(CSc1nc2ccccc2c(=O)n1-c1ccc(F)cc1F)c1c[nH]c2ccccc12,0.0,-0.8,0.0,1,10.5,-8.7
Cc1c(C(=O)Nc2cccnc2)oc2ccc(Br)cc12,-3.2,·,50.0*,·,·,·
Cc1ccc2c(c1)C(=O)N1c3cc(C)c(C)cc3NC(=O)C1C(=O)N2 (configuration not stated),·,·,-19.1,·,·,·
O=C(OCc1cccc(C(F)(F)F)c1)c1cc(S(=O)(=O)N2CCOCC2)ccc1F,·,·,72.3*,·,·,·
Clc1ccc(OCCSc2ncccn2)c(Br)c1,-0.1,54.2*,20.7,0.5,16.6,14.4
O=C(Nc1ccc(Cl)cc1Cl)c1n[nH]c(Cn2cncn2)n1,1.6,63.7*,13.6,0.4,26.7,6.9
Nc1[nH]c(N=NC(=O)c2ccccc2)c2ccccc12,7.2,60.8*,-1.1,0.4,27.3,-0.8
COc1cc(/C=C/C(=O)c2ccc3c(c2)OCCO3)cc(OC)c1OC,5.5,·,18.8,·,·,·
CCOC(=O)c1c(C)[nH]c(C(=O)OCC(=O)Nc2sccc2C(N)=O)c1C,·,·,55.9*,·,·,·
CCOC(=O)c1sc(NC(=S)NC(=O)c2ccc(OC)cc2)nc1C,16.5*,·,0.7,·,·,·
CC(=O)c1ccc(NC(=O)C(C)NCc2ccccc2Cl)cc1 (configuration not stated),5.8,-6.8,-3.8,1.1,12.4,7.4
O=C(COc1ccccc1[N+](=O)[O-])Nc1ccc2c(c1)OCO2,-4.2,58.3*,22.6,0.4,41.0,2.4
S=C(c1ccc(-c2ccc(Cl)cc2)o1)N1CCCCC1,0.1,71.3*,48.1,0.3,48.6,12.5
CN(C)CC(O)c1ccc(C=Cc2ccc(Cl)cc2)cc1 (configuration not stated),·,·,89.0*,·,·,·
CCOc1ccc(NC(=O)CN2C(=O)NC(C)(c3ccc4c(c3)OCCCO4)C2=O)cc1OCC (configuration not stated),·,·,-8.4,·,·,·
O=C(O)c1cscc1-c1cccc2ccccc12,·,·,3.6,·,·,·
